Laboratory results reported in ChEMBL document CHEMBL1137637, “Quinuclidine derivatives as potential antiparasitics” (Antimicrob Agents Chemother, 2007).

Tests used:
[1] = tested on: Leishmania amazonensis; assay: Inhibition of sterol biosynthesis in Leishmania mexicana amazonensis promastigotes assessed as reduction in endogenous episterol level at 1 uM after 96 hrs by gas-liquid chromatography; format: functional; design: scale not given: the % may be the effect or the level left
How it was run: (§1)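 L. mexicana promastigotes exposed to compound for 96 h. Total lipids extracted and neutral sterols separated from polar lipids by silicic acid column chromatography. Sterols analysed by TLC and by quantitative capillary gas-liquid chromatography with mass spectrometry. Composition expressed as mass % of free sterols, compared with untreated control.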

[2] = tested on: Leishmania amazonensis; assay: Inhibition of sterol biosynthesis in Leishmania mexicana amazonensis promastigotes assessed as reduction in endogenous 5-dehydro episterol level at 3 uM after 96 hrs by gas-liquid chromatography; format: functional; design: scale not given: the % may be the effect or the level left; how it was run: as §1
[3] = tested on: Leishmania amazonensis; assay: Inhibition of sterol biosynthesis in Leishmania mexicana amazonensis promastigotes assessed as reduction in endogenous 5-dehydro episterol level at 1 uM after 96 hrs by gas-liquid chromatography; format: functional; design: scale not given: the % may be the effect or the level left; how it was run: as §1
[4] = biological target: T1, Farnesyltransferase, putative (Trypanosoma cruzi (strain CL Brener), UniProt Q4CXF7); assay: Inhibition of Trypanosoma cruzi squalene synthase
T1 sequence (Q4CXF7 whole entry): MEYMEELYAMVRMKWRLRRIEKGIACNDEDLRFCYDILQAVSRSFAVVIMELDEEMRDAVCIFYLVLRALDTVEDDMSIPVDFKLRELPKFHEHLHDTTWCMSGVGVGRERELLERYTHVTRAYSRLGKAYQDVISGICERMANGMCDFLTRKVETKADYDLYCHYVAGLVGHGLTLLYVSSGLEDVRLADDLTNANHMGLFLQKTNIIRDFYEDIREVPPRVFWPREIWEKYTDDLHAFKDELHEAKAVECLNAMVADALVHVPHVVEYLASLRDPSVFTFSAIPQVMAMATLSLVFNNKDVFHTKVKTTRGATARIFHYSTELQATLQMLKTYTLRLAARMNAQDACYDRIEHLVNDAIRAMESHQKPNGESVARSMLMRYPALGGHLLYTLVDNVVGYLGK

[5] = tested on: Leishmania amazonensis; assay: Inhibition of sterol biosynthesis in Leishmania mexicana amazonensis promastigotes assessed as reduction in endogenous episterol level at 3 uM after 96 hrs by gas-liquid chromatography; format: functional; design: scale not given: the % may be the effect or the level left; how it was run: as §1
[6] = biological target: T2, Farnesyltransferase, putative (Leishmania major, UniProt Q4Q5W4); assay: Inhibition of Leishmania major recombinant squalene synthase expressed in Escherichia coli by liquid scintillation counter
T2 sequence (Q4Q5W4 whole entry): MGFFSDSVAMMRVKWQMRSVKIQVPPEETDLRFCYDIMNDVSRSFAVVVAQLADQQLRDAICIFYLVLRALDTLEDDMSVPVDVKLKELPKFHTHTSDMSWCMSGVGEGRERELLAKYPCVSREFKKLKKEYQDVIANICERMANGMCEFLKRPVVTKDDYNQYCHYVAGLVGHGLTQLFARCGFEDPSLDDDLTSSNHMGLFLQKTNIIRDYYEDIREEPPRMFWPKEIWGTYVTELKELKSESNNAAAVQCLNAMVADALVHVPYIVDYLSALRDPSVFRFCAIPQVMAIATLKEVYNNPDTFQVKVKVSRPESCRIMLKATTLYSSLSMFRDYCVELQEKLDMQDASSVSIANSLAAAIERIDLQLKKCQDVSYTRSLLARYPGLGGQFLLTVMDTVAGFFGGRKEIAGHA
How it was run: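 Soluble E. coli extract expressing L. major SQS truncated by 16 N-terminal and 40 C-terminal residues. Buffer: 50 mM phosphate pH 7.4, 20 mM MgCl2, 5 mM CHAPS, 1% Tween 80, 10 mM DTT, BSA, 0.25 mM NADPH, and a glucose-6-phosphate/G6PDH regenerating system. Substrate 0.5 μM radiolabelled farnesyl pyrophosphate. Squalene band counted by scintillation. IC50 from hyperbolic plot of five concentrations in duplicate, usually run twice.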

[7] = tested on: Leishmania amazonensis; assay: Inhibition of sterol biosynthesis in Leishmania mexicana amazonensis promastigotes assessed as reduction in exogenous cholesterol level at 3 uM after 96 hrs by gas-liquid chromatography; format: functional; design: scale not given: the % may be the effect or the level left; how it was run: as §1
[8] = tested on: Leishmania amazonensis; assay: Inhibition of sterol biosynthesis in Leishmania mexicana amazonensis promastigotes assessed as reduction in exogenous cholesterol level at 1 uM after 96 hrs by gas-liquid chromatography; format: functional; design: scale not given: the % may be the effect or the level left; how it was run: as §1
[9] = Inhibition of Leishmania mexicana squalene synthase

Compound: OC1(c2ccc(-c3ccccc3)cc2)CN2CCC1CC2 (centres undefined)
- Activity [1]: 16.8%
- Activity [2]: 39.6%
- Activity [3]: 65.7%
- Ki [4]: 62 nM
- Activity [5]: 20.8%
- IC50 [6]: 13 nM
- Activity [7]: 39.6%
- Activity [8]: 17.5%
- Ki [9]: 12 nM
